Measured values taken from ChEMBL document CHEMBL1125051, “Synthesis and antineoplastic properties of ether-linked thioglycolipids” (1990).

Columns and labels:
C653 = assay: Antineoplastic activity against C653 cell line in which [3H]-thymidine was incorporated into DNA; format: functional, Mus musculus; design: concentration or dose not given beside the values
Summary of the method: (§1)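 Mouse leukemic/myeloma/hybridoma lines kept at 37 °C in RPMI 1640 with 10% heat-inactivated FBS, penicillin, streptomycin, 50 μM mercaptoethanol. 2×10^4 cells/well exposed to drug at 40 μM for 48 h. Drug was diluted from 0.1 M ethanol stock into medium, and controls received ethanol-containing medium. [3H]thymidine (0.1 μCi/well) was then added for 24 h. Cells were harvested onto glass-fibre filters and water-washed, and DNA-incorporated counts were taken by scintillation as % of control.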

R6X-B15 = assay: Antineoplastic activity against R6X-B15 cell line in which [3H]thymidine was incorporated into DNA; format: functional, Mus musculus; summary of the method: as §1
WEHI3B = assay: Antineoplastic activity against WEHI 3B cell line in which [3H]thymidine was incorporated into DNA; format: functional, Mus musculus; design: concentration or dose not given beside the values; summary of the method: as §1
X63/OMIL3 cell line = assay: Antineoplastic activity against X63/OMIL3 cell line in which [3H]thymidine was incorporated into DNA; format: functional, Mus musculus; design: concentration or dose not given beside the values; summary of the method: as §1
[1] = Compound was evaluated for WEHI-3B cell viability after 48 hour at a concentration of 10 uM of compound was reported.; format: functional, Mus musculus
Summary of the method: (§2)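 WEHI-3B cells were treated with drug at 0–30 μM for 24 or 48 h in RPMI 1640 with 10% FBS at 37 °C. Cells were then diluted 1:10 in 2.5% trypan blue and counted by light microscopy, with dye-stained cells scored dead. Viability is given as % of untreated control.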

[2] = Compound was evaluated for WEHI-3B cell viability after 48 hour at a concentration of 2.5 uM of compound was reported.; format: functional, Mus musculus; summary of the method: as §2
[3] = Compound was evaluated for WEHI-3B cell viability after 48 hour at a concentration of 30 uM of compound was reported.; format: functional, Mus musculus; summary of the method: as §2
[4] = Compound was evaluated for WEHI-3B cell viability after 48 hour at a concentration of 5 uM of compound was reported.; format: functional, Mus musculus; summary of the method: as §2
[5] = Compound was evaluated for WEHI-3B cell viability after 24 hour at a concentration of 0 uM of compound was reported.; format: functional, Mus musculus; summary of the method: as §2
[6] = Compound was evaluated for WEHI-3B cell viability after 24 hour at a concentration of 1.25 uM of compound was reported.; format: functional, Mus musculus; summary of the method: as §2
[7] = Compound was evaluated for WEHI-3B cell viability after 24 hour at a concentration of 10 uM of compound was reported.; format: functional, Mus musculus; summary of the method: as §2
[8] = Compound was evaluated for WEHI-3B cell viability after 24 hour at a concentration of 2.5 uM of compound was reported.; format: functional, Mus musculus; summary of the method: as §2
[9] = Compound was evaluated for WEHI-3B cell viability after 24 hour at a concentration of 5 uM of compound was reported.; format: functional, Mus musculus; summary of the method: as §2
[10] = Compound was evaluated for WEHI-3B cell viability after 48 hour at a concentration of 0 uM of compound was reported.; format: functional, Mus musculus; summary of the method: as §2
[11] = Compound was evaluated for WEHI-3B cell viability after 48 hour at a concentration of 1.25 uM of compound was reported.; format: functional, Mus musculus; summary of the method: as §2
[12] = Compound was evaluated for WEHI-3B cell viability after 24 hour at a concentration of 30 uM of compound was reported.; format: functional, Mus musculus; summary of the method: as §2
[13] = Time course effect on killing of WEHI 3B cells at 30 uM concentration, cells were incubated with it 0 minutes before addition of [3H]thymidine; format: functional, cell-based; details: Mus musculus, WEHI3B
Summary of the method: (§3)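 Mouse WEHI 3B cells (RPMI 1640, 10% heat-inactivated FBS, penicillin, streptomycin, 50 μM mercaptoethanol, 37 °C) were seeded at 2×10^4 cells/well. Drug was diluted from 0.1 M ethanol stock into medium, with an ethanol vehicle control. After the stated preincubation, [3H]thymidine (0.1 μCi/well) was added for a further 24 h at 37 °C. Cells were harvested on glass-fibre filters, water-washed and scintillation-counted. Result is % cell survival versus control, mean ± SD, n = 8.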

[14] = Time course effect on killing of WEHI 3B cells at 30 uM concentration, cells were incubated with it 24 hr before addition of [3H]thymidine; format: functional, cell-based; details: Mus musculus, WEHI3B; summary of the method: as §3
[15] = Time course effect on killing of WEHI 3B cells at 30 uM concentration, cells were incubated with it 3 hr before addition of [3H]thymidine; format: functional, cell-based; details: Mus musculus, WEHI3B; summary of the method: as §3
[16] = Time course effect on killing of WEHI 3B cells at 30 uM concentration, cells were incubated with it 48 hours before addition of [3H]thymidine; format: functional, cell-based; details: Mus musculus, WEHI3B; summary of the method: as §3
[17] = Time course effect on killing of WEHI 3B cells at 30 uM concentration, cells were incubated with it 6 hr before addition of [3H]thymidine; format: functional, cell-based; details: Mus musculus, WEHI3B; summary of the method: as §3
[18] = Time course effect on killing of WEHI 3B cells at 30 uM concentration, cells were incubated with it 72 hours before addition of [3H]thymidine; format: functional, cell-based; details: Mus musculus, WEHI3B; summary of the method: as §3
[19] = Time course effect on killing of WEHI 3B cells at 40 uM concentration, cells were incubated with it 0 mins before addition of [3H]thymidine; format: functional, cell-based; details: Mus musculus, WEHI3B; summary of the method: as §3
[20] = Time course effect on killing of WEHI 3B cells at 40 uM concentration, cells were incubated with it 24 hr before addition of [3H]-thymidine; format: functional, cell-based; details: Mus musculus, WEHI3B; summary of the method: as §3
[21] = Time course effect on killing of WEHI 3B cells at 40 uM concentration, cells were incubated with it 3 hr before addition of [3H]thymidine; format: functional, cell-based; details: Mus musculus, WEHI3B; summary of the method: as §3
[22] = Time course effect on killing of WEHI 3B cells at 40 uM concentration, cells were incubated with it 48 hr before addition of [3H]thymidine; format: functional, cell-based; details: Mus musculus, WEHI3B; summary of the method: as §3
[23] = Time course effect on killing of WEHI 3B cells at 40 uM concentration, cells were incubated with it 6 hours before addition of [3H]-thymidine; format: functional, cell-based; details: Mus musculus, WEHI3B; summary of the method: as §3
[24] = Time course effect on killing of WEHI 3B cells at 40 uM concentration, cells were incubated with it 72 hr before addition of [3H]thymidine; format: functional, cell-based; details: Mus musculus, WEHI3B; summary of the method: as §3

Which Control (C653) does the source give for `CCCCCCCCCCCCCCCCOC[C@H](CO[C@@H]1O[C@@H](CO)[C@@H](O)[C@H](O)[C@@H]1O)OC` here?
Its Control is 7%.

And the Control (R6X-B15)?
The Control was 75%.

What about the Control (WEHI3B) of the same compound?
Its Control is 26%.

And the Control (X63/OMIL3 cell line)?
Its Control is 42%.

With `CCCCCCCCCCCCCCCCOC[C@@H](CO[C@@H]1O[C@@H](CO)[C@@H](O)[C@H](O)[C@@H]1O)OC` as the compound, how does the Control (C653) read?
The Control was 70%.

What about the Control (R6X-B15) of the same compound?
The Control was 89%.

And the Control (WEHI3B)?
Its Control is 82%.

What about the Control (X63/OMIL3 cell line) of the same compound?
The Control was 95%.

What does the source list for `CCCCCCCCCCCCCCCCOC[C@@H](COP(=O)([O-])OCC[N+](C)(C)C)OC`?
Control (C653): 5%; Control (R6X-B15): 45%; Control (WEHI3B): 0.3%; Control (X63/OMIL3 cell line): 2.5%

What does the source list for `CCCCCCCCCCCCCCCCOC[C@H](COP(=O)([O-])OCC[N+](C)(C)C)OC`?
Control (C653): 4%; Control (R6X-B15): 55%; Viable cells [1]: 0%; Viable cells [2]: 18%; Viable cells [3]: 0%; Viable cells [4]: 1%; Viable cells [5]: 100%; Viable cells [6]: 44%; Viable cells [7]: 0%; Viable cells [8]: 39%; Viable cells [9]: 8%; Viable cells [10]: 100%; Viable cells [11]: 48%; Control (WEHI3B): 0.4%; Control (X63/OMIL3 cell line): 3%; Viable cells [12]: 0%

With `CCCCCCCCCCCCCCCCOC[C@H](CS[C@@H]1O[C@@H](CO)[C@@H](O)[C@H](O)[C@H]1O)OC` as the compound, how does the Control (C653) read?
Its Control is 78%.

What about the Control (R6X-B15) of the same compound?
Its Control is 98%.

What about the Control (WEHI3B) of the same compound?
The Control was 80%.

And the Control (X63/OMIL3 cell line)?
The Control was 84%.

For `CCCCCCCCCCCCCCCCOC[C@H](CS[C@H]1O[C@@H](CO)[C@@H](O)[C@H](O)[C@H]1O)OC`, which Control (C653) is on record?
The Control was 13%.

And the Control (R6X-B15)?
The Control was 66%.

What about the Viable cells [1] of the same compound?
Its Viable cells is 0.3%.

What about the Viable cells [2] of the same compound?
The Viable cells was 64%.

And the Viable cells [3]?
The Viable cells was 0%.

What about the Viable cells [4] of the same compound?
Its Viable cells is 25%.

And the Cell survival [13]?
Its Cell survival is 79%.

And the Cell survival [14]?
Its Cell survival is 48%.

And the Cell survival [15]?
The Cell survival was 57%.

What about the Cell survival [16] of the same compound?
Its Cell survival is 46%.

What about the Cell survival [17] of the same compound?
Its Cell survival is 53%.

What about the Cell survival [18] of the same compound?
Its Cell survival is 25%.

What about the Cell survival [19] of the same compound?
The Cell survival was 49%.

What about the Cell survival [20] of the same compound?
The Cell survival was 20%.

And the Cell survival [21]?
Its Cell survival is 49%.

And the Cell survival [22]?
Its Cell survival is 0.5%.

What about the Cell survival [23] of the same compound?
Its Cell survival is 27%.

And the Cell survival [24]?
The Cell survival was 0%.

What about the Viable cells [5] of the same compound?
Its Viable cells is 100%.

And the Viable cells [6]?
Its Viable cells is 90%.

What about the Viable cells [7] of the same compound?
Its Viable cells is 53%.

And the Viable cells [8]?
Its Viable cells is 75%.

And the Viable cells [9]?
Its Viable cells is 64%.

What about the Viable cells [10] of the same compound?
Its Viable cells is 100%.

What about the Viable cells [11] of the same compound?
The Viable cells was 72%.

And the Control (WEHI3B)?
The Control was 7%.

And the Control (X63/OMIL3 cell line)?
The Control was 71%.

And the Viable cells [12]?
The Viable cells was 48%.
